TCR CD3 inh = human TCR-CD3 binding inhibition | TAMRA-labeled TCR probe fluorescence, biochemical | inhibition, % at 9.4 µM | actives 0.37% (n = 360,000) | AID 651800; in the data active = inhibition above about 19%;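 also: recombinant mutant TCR 2C K166C tagged with TAMRA read by polarization; 0% = receptor in buffer alone and 100% = receptor with positive control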
HTRA1 inhibitor = HTRA1 (human) protease inhibition; recombinant HTRA1, FP-rhodamine activity-based probe, fluorescence polarization; AID 504803; inhibition, % at 5.96 µM; actives 0.5% (n = 340,000); Q92743; in the data active = inhibition above about 36%;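 also: 0% = enzyme with DMSO and 100% = wells lacking enzyme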
ABHD4 inh = inhibits mouse alpha/beta hydrolase domain 4. inhibition, % at 8.92 µM. actives 0.54% (n = 370,000). Q8VD66. AID 720543. purified mABHD4, FP-Rh probe fluorescence polarization;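 active = inhibition exceeding the mean over every tested compound plus 3 SD, cut at about 30% in these data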;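 also: 0% = plate median of compound wells and 100% = S159A mutant with DMSO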
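Assay system: wild-type mouse ABHD4 protein; compound: single nominal dose of 8.92 µM, 0.89% DMSO final; schedule: 45 min + 60 min at 25 °C; measured by: FP readout, ex 525 nm / em 598 nm; evaluation: % inhibition of FP-Rh probe binding versus controls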
DDE Tn6 FP inh = inhibitors of Tn6 peptide binding to human fibrin DD(E) | P02675 | Fibrin DD(E) TRITC-Tn6 fluorescence polarization displacement | inhibition, % at 8.3 µM | actives 0.21% (n = 370,000) | AID 720509;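 active = inhibition above a per-campaign cutoff: mean of compounds within control limits plus 3 SD, cut at about 15% in these data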;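 also: 0% = median of all compound wells on the plate and 100% = blocking peptide control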
Target sequence (P02675 whole entry, looked up): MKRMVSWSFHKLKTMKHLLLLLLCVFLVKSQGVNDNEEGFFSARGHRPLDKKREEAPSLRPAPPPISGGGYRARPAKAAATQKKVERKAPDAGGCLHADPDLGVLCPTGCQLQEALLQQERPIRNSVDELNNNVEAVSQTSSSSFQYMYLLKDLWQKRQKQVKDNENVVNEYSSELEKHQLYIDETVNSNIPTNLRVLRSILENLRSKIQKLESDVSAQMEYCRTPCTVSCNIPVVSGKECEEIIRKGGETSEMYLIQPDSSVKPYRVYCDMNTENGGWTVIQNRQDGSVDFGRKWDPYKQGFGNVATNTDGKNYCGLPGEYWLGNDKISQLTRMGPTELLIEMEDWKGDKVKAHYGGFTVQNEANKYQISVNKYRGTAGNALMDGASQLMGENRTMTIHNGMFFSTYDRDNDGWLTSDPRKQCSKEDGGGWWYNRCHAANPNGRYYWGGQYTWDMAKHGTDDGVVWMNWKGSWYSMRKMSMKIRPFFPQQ
Tn7 DDE FP = DD(E)-Tn7 binding inhibition, primary FP screen; inhibition, % at 8.3 µM; actives 0.13% (n = 370,000); AID 720508; FP displacement of FITC-Tn7 peptide from fibrin DD(E); 0% = median of compound wells per plate;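 active = inhibition above the mean of compounds falling within the control limits plus 3 SD of them, cut at about 14% in these data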;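 also: 0% = plate median of compound wells and 100% = 10 µM Aha-Tn7 peptide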
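Measure: % inhibition scaled between sample-field median and high-control FP; Test system: human fibrin DD(E); Quantity: 2 µM final DD(E) protein; Doses: one dose, 8.3 µM nominal; Schedule: compound with protein 10 min, then 3 h after probe, room temperature; Detection: fluorescence polarization; Medium: Tris buffer with calcium and detergent, pH 7.8.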
SIAE primary = blocks human sialic acid acetylesterase; inhibition, % at 9.66 µM; AID 1053197; SIAE FP-Rh probe binding, fluorescence polarization; actives 0.69% (n = 370,000); Q9HAT2;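 active = inhibition above a cutoff: mean of compounds within the control limits plus 3 SD of those, cut at about 17% in these data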;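 also: 0% = plate median of compound wells and 100% = probe without SIAE protein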
SIAE inh conf = human SIAE inhibition, confirmation | actives 13% (n = 2,300) | SIAE FP-Rh activity-based probe, fluorescence polarization | AID 1117263 | shares compounds with SIAE primary | inhibition, % at 9.66 µM;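 active = mean inhibition of the replicates above the hit cutoff set in the primary screen, cut at about 17% in these data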;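 also: 0% = SIAE with DMSO and probe and 100% = probe without SIAE; inhibitors lower polarization as more probe stays unbound to SIAE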
* = called active by the depositor; · = no result given. In the library only some 1.8% were active in any assay of this set; here they are far more common.

SMILES	TCR CD3 inh	HTRA1 inhibitor	ABHD4 inh	DDE Tn6 FP inh	Tn7 DDE FP	SIAE primary	SIAE inh conf
COCCNC(=O)c1cccc(OC2CCN(Cc3ccc(C(=O)OC)cc3)CC2)c1	-4	-3	-3	9	-9	51*	1
Cc1ccc(OCCn2cc(/C(N)=N/O)c3ccccc32)cc1C	3	-18	-1	1	-2	20*	9
COc1ccc(S(=O)(=O)N(C)C[C@H]2Oc3ccc(NC(=O)Cc4cn(C)c5ccccc45)cc3C(=O)N([C@@H](C)CO)C[C@@H]2C)cc1	3	-28	-11	3	-2	-11	·
COc1ccccc1NC(=O)c1ccc(NC(=O)COC(=O)c2cccnc2Cl)cc1	0	30	-8	-5	5	-2	·
COc1cccc(-c2noc(C(C)n3nc(C)c([N+](=O)[O-])c3C)n2)c1 (stereo not drawn)	0	-7	-13	0	3	34*	-1
O=C(O)CSc1nnc(Nc2ccccc2)n1-c1ccccc1	-3	-7	-3	0	1	18*	3
Cc1cc(C)c(OCC(=O)OCC(=O)NNC(=O)c2ccccc2F)c(C)c1	-2	4	0	7	6	-1	·
O=C(COC(=O)c1cnccn1)N=c1sccn1Cc1ccccc1Cl	12	0	1	5	-4	20*	-3
CCN(CC)CCNc1nc2c(c(=O)[nH]c(=O)n2C)n1CCCc1ccccc1	-3	8	2	8	-11	19*	3
CCOC(=O)C1=C(C)N=C2c3ccccc3C(=O)C2C1c1ccc(C)cc1 (stereo not drawn)	2	0	22	-3	3	-2	·
C/C(=N\NC(=O)c1ccccc1O)c1ccc(NC(=O)Cc2ccccc2)cc1	6	11	2	-7	-2	18*	0
COc1ccc(Nc2cc(C)c3cc([N+](=O)[O-])ccc3n2)cc1	-5	5	26	1	2	24*	2
CCOC(=O)c1sc(N2C(=O)C(O)=C(C(=O)c3ccco3)C2c2cccc([N+](=O)[O-])c2)nc1C (stereo not drawn)	-2	-47	-68	4	4	-29	·
Cc1ccc(NC(=O)CCC(=O)c2ccccc2)cc1	-2	1	0	1	-1	-1	·
CN(C)c1ccc(C2Nc3cccc4cccc(c34)N2)cc1	1	22	3	-9	3	38*	7
Cc1ccccc1/C=N/Nc1ccnc2cc(Cl)ccc12	-1	5	19	-6	-4	26*	31*
CCc1ccc([C@H]2[C@@H]3C(=O)C[C@@H]4C(=O)N(C5CCCCC5)C(=O)[C@@H]4[C@@H]3CN2S(=O)(=O)c2ccc(C)cc2)cc1	-3	·	-17	0	-6	-8	·
C[C@H](c1ccccc1)N1C[C@@H](COCc2ccccc2)Oc2cc(N3CC[C@@H](N(C)C)C3)ccc2S1(=O)=O	8	·	7	7	-2	18*	11
CC(=O)c1cccc(NS(=O)(=O)c2ccc(-c3cnc(C4CC4)o3)cc2)c1	1	2	2	0	1	4	·
CC(C)(C)OC(=O)N1Cc2[nH]c3ccccc3c2C[C@@H]1C(=O)O	-5	0	-2	-3	-1	26*	3
CC(C)CN1C(=O)[C@]2(CC(=O)N(C)C2c2ccccc2)c2cc(-n3cc(CN(C)C)nn3)ccc21 (stereo partly drawn)	·	·	3	7	-8	18*	5
CCC(=O)c1c(CC)c2n3c1CC[C@H]3CCC2	-5	11	3	-5	0	17*	4
COc1ccc(C(=O)Nc2cc(OC)c(NC(=O)Nc3ccccc3)cc2OC)cc1	12	4	15	2	3	23*	9
COc1cc2ccccc2cc1C(=O)N1CCCC1	-3	5	0	-3	-2	22*	-6
CCOc1ccc(/C=N/NC(=O)c2cc3c(OC)cc(OC)c(OC)c3[nH]2)cc1	-4	15	22	-18	9	31*	17*
SMILES	TCR CD3 inh	HTRA1 inhibitor	ABHD4 inh	DDE Tn6 FP inh	Tn7 DDE FP	SIAE primary	SIAE inh conf
O=C(c1ccc(-c2ccccc2)cc1)N1CCCC1	7	-3	0	5	1	-2	·
O=C1NC[C@@H](CCCCN2CCN(Cc3ccccc3)C(=O)C2=O)N(CCC2CCCCC2)C1=O	-15	·	-4	6	3	18*	5
O=C(C[C@H]1C(=O)N(CCc2ccccc2)C[C@@H]1c1ccccc1)Nc1ccccc1	0	-6	-1	9	4	-3	·
COc1ccc(Oc2c(Cl)cnn(CC(=O)C(c3ccccc3)c3ccccc3)c2=O)cc1	·	·	-3	1	-9	3	·
COc1cccc(NC(=O)N(C)C[C@H]2OCc3cn(nn3)CCCC(=O)N([C@H](C)CO)C[C@@H]2C)c1	5	·	-1	6	5	3	·
CC(C)(C)c1ccc(O)c(/C=N\O)c1	3	4	2	-2	5	13	·
COc1cccc(OCC(O)CN2CCN(c3ccc(Cl)cc3)CC2)c1 (stereo not drawn)	1	1	-5	4	-1	19*	0
CC(C)c1ccc(NC2CCCN(C(=O)CN3C(=O)CSC3=O)C2)cc1 (stereo not drawn)	-4	0	-3	2	-7	17*	-1
CCOC(=O)c1c(C)sc2c1N(C(=O)CN(CC)CC)c1ccccc1S2	-10	-2	0	4	2	17*	1
CCN(CC)S(=O)(=O)c1ccc(O)c(C(=O)OCC(=O)N2CCCC2)c1	-6	5	5	-1	-4	-2	·
O=[N+]([O-])c1cccc(S(=O)(=O)N2CCN(c3ccccn3)CC2)c1	-4	-6	-5	-2	4	8	·
O=[N+]([O-])c1cc(C(F)(F)F)ccc1NCCc1c[nH]c2ccc(O)cc12	-1	12	-8	-10	-2	17*	2
C/C(=C\C(=O)c1ccc(Br)cc1)NNC(=O)c1ccccc1	19	26	-6	-5	8	10	·
CCOc1cc(C(=O)N(C)CC(=O)Nc2cccc3ccccc23)ccc1OC	6	-2	5	4	-5	1	·
O=C(C1CC1)N1CCN(c2ccc(O)cc2)CC1	1	1	19	2	-4	19*	4
Cc1cccc(C(=O)NCC(c2ccco2)N2CCc3ccccc32)c1 (stereo not drawn)	2	-9	8	1	8	22*	9
COCc1cc(=O)[nH]c2cc(NC(=O)C(C)(C)CCl)c(C)cc12	-2	1	1	0	-4	97*	0
COC(=O)CSc1nnc(NC(=O)c2ccc3c(c2)OCO3)s1	18	7	0	6	-2	19*	-2
O=C(CCc1c[nH]c2ccccc12)Nc1ccc(Nc2cccnc2)cc1	-4	·	9	-6	3	11	·
